Eight compounds from ChEMBL document CHEMBL1124223, “1-Substituted 7-[3-[(ethylamino)methyl]-1-pyrrolidinyl]-6,8- difluoro-1,4-dihydro-4-oxo-3-quinolinecarboxylic acids. New quantitative structure-activity relationships at N1 for the quinolone antibacterials” (1988) can be followed below.

Structures are written as SMILES. In brackets after ≈: the same amount, converted by molar mass.

For one assay, the system named is Enterobacter. Briefly: Minimum inhibitory concentration against gram-negative enterobacteriaceae. In kind it is functional. The gist of the method: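 This value is the geometric mean of microtitration MICs for the Gram-negative Enterobacteriaceae strains in the 11-organism panel. Aqueous stocks were prepared in 0.1 N sodium or potassium hydroxide.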
For assay [1], the system named is Staphylococcus aureus. Briefly: Minimum inhibitory concentration against Staphylococcus aureus (UC76). In kind it is functional. The procedure, abridged: (§1)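 MICs were determined by standard microtitration against a panel of 11 bacterial strains. Aqueous stock solutions were prepared with 0.1 N sodium or potassium hydroxide.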
Assay [2] deals with DNA gyrase (Escherichia coli) (UniProt P0AES6+P0AES4). Briefly: Concentration required for 50% inhibition of gyrase. In kind it is protein-complex assay. The gist of the method: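 DNA gyrase inhibition: the drug concentration (µg/mL) giving 50% inhibition (I50) was recorded, along with the lowest concentration inducing gyrase-mediated DNA cleavage. Data come from duplicate experiments with ±50% reproducibility.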

The subject of a further assay is Enterobacter cloacae. Briefly: Minimum inhibitory concentration against Enterobacter cloacae. (MA2446). The assay is classed as functional.
The test system of assay [3] is Staphylococcus aureus. Briefly: Minimum inhibitory concentration against Staphylococcus aureus (H-228). In kind it is functional. The procedure, abridged: as §1
For a further assay, the system named is Pseudomonas aeruginosa. Briefly: Minimum inhibitory concentration against Pseudomonas aeruginosa. (UI-18). In kind it is functional. The procedure, abridged: as §1
For another assay, the system named is Klebsiella pneumoniae. Briefly: Minimum inhibitory concentration against Klebsiella pneumoniae (MGH-2). In kind it is functional. The procedure, abridged:
as §1

Another assay has as its system Enterococcus faecalis. Briefly: Minimum inhibitory concentration against Streptococcus faecalis (MGH-2). In kind it is functional. The procedure, abridged: as §1
Assay [4] concerns Escherichia coli. Briefly: Minimum inhibitory concentration against Escherichia coli (H560). The assay is classed as functional. The gist of the method:
as §1

The subject of a further assay is Streptococcus pneumoniae. Briefly: Minimum inhibitory concentration against Streptococcus pneumoniae (SV-1). In kind it is functional. The gist of the method: as §1
For assay [5], the system named is Escherichia coli. Briefly: Minimum inhibitory concentration against Escherichia coli (vogel). In kind it is functional. The gist of the method: as §1
The next assay concerns Providencia rettgeri. Briefly: Minimum inhibitory concentration against Providencia rettgeri. (M1771). The assay is classed as functional. The gist of the method: as §1
A further assay deals with Streptococcus pyogenes. Briefly: Minimum inhibitory concentration against Streptococcus pyogenes (C203). The assay is classed as functional. The procedure, abridged: as §1

The MIC is the smallest concentration in the dilution series that meets the test's criterion for growth inhibition. A higher MIC goes with a less susceptible organism. As usually defined, the IC50 is the midpoint of a concentration-inhibition curve. A high value points to weaker potency in that assay. `CCNCC1CCN(c2c(F)cc3c(=O)c(C(=O)O)cn(C4CCCCC4)c3c2F)C1` (centres undefined): the MIC is 16.5 µg/mL (≈ 38.1 µM) in the assay with Enterobacter; 3.1 µg/mL (≈ 7.15 µM) against Staphylococcus aureus [1]; 25 µg/mL (≈ 57.7 µM) with Enterobacter cloacae; 6.3 µg/mL (≈ 14.5 µM) against Staphylococcus aureus [3]; more than 100 µg/mL in the assay with Pseudomonas aeruginosa; 12.5 µg/mL (≈ 28.8 µM) against Klebsiella pneumoniae. Also, the MIC against Enterococcus faecalis was 6.3 µg/mL (≈ 14.5 µM); against Escherichia coli [4] it was 3.1 µg/mL (≈ 7.15 µM); in the assay with Streptococcus pneumoniae, 3.1 µg/mL (≈ 7.15 µM); in the assay with Escherichia coli [5], 6.3 µg/mL (≈ 14.5 µM); in the assay on Providencia rettgeri it was more than 100 µg/mL; in the assay on Streptococcus pyogenes, 6.3 µg/mL (≈ 14.5 µM). The compound further yielded an IC50 in assay [2] of 30 µg/mL (≈ 69.2 µM).
In the case of `CCNCC1CCN(c2c(F)cc3c(=O)c(C(=O)O)cn(OC)c3c2F)C1` (centres undefined), the minimal inhibitory concentration (MIC) against Enterobacter was found to be 0.46 µg/mL (≈ 1.21 µM); in the assay with Staphylococcus aureus [1], 0.2 µg/mL (≈ 0.524 µM); in the assay on Enterobacter cloacae, 0.4 µg/mL (≈ 1.05 µM); with Staphylococcus aureus [3] it was 0.8 µg/mL (≈ 2.1 µM); in the assay with Pseudomonas aeruginosa, 6.3 µg/mL (≈ 16.5 µM); in the assay on Klebsiella pneumoniae, 0.2 µg/mL (≈ 0.524 µM). Moreover, the MIC against Enterococcus faecalis was determined as 0.8 µg/mL (≈ 2.1 µM); in the assay with Escherichia coli [4], 0.4 µg/mL (≈ 1.05 µM); against Streptococcus pneumoniae it was 0.8 µg/mL (≈ 2.1 µM); against Escherichia coli [5], 0.4 µg/mL (≈ 1.05 µM); in the assay with Providencia rettgeri, 1.6 µg/mL (≈ 4.2 µM); in the assay on Streptococcus pyogenes it was 0.8 µg/mL (≈ 2.1 µM). Also, the IC50 in [2] was 27 µg/mL (≈ 70.8 µM).
Turning to `CCNCC1CCN(c2c(F)cc3c(=O)c(C(=O)O)cn(C4CC4C)c3c2F)C1` (centres undefined), the MIC against Enterobacter was 1.59 µg/mL (≈ 3.92 µM); against Staphylococcus aureus [1], 0.2 µg/mL (≈ 0.493 µM); against Enterobacter cloacae, 1.6 µg/mL (≈ 3.95 µM); against Staphylococcus aureus [3], 0.8 µg/mL (≈ 1.97 µM); in the assay on Pseudomonas aeruginosa, 6.3 µg/mL (≈ 15.5 µM); against Klebsiella pneumoniae, 1.6 µg/mL (≈ 3.95 µM). The MIC in the assay with Enterococcus faecalis turned out to be 0.4 µg/mL (≈ 0.987 µM); in the assay on Escherichia coli [4] it was 0.8 µg/mL (≈ 1.97 µM); against Streptococcus pneumoniae it was 0.8 µg/mL (≈ 1.97 µM); in the assay with Escherichia coli [5] it was 0.8 µg/mL (≈ 1.97 µM); in the assay with Providencia rettgeri, 6.3 µg/mL (≈ 15.5 µM); against Streptococcus pyogenes it was 0.8 µg/mL (≈ 1.97 µM). This compound returned an IC50 in assay [2] of 13 µg/mL (≈ 32.1 µM).
For `CCNCC1CCN(c2c(F)cc3c(=O)c(C(=O)O)cn(-c4ccccc4)c3c2F)C1` (centres undefined), the MIC in the assay on Enterobacter is 1.83 µg/mL (≈ 4.28 µM); in the assay with Staphylococcus aureus [1] it was 0.2 µg/mL (≈ 0.468 µM); in the assay on Enterobacter cloacae it was 1.6 µg/mL (≈ 3.74 µM); with Staphylococcus aureus [3], 0.8 µg/mL (≈ 1.87 µM); in the assay on Pseudomonas aeruginosa, 6.3 µg/mL (≈ 14.7 µM); in the assay with Klebsiella pneumoniae it was 1.6 µg/mL (≈ 3.74 µM). Further, the minimal inhibitory concentration (MIC) in the assay on Enterococcus faecalis came to 0.8 µg/mL (≈ 1.87 µM); against Escherichia coli [4], 0.8 µg/mL (≈ 1.87 µM); in the assay with Streptococcus pneumoniae, 1.6 µg/mL (≈ 3.74 µM); in the assay on Escherichia coli [5], 1.6 µg/mL (≈ 3.74 µM); against Providencia rettgeri it was 6.3 µg/mL (≈ 14.7 µM); against Streptococcus pyogenes, 1.6 µg/mL (≈ 3.74 µM). 29 µg/mL (≈ 67.8 µM) corresponded to half-maximal inhibition in [2] (IC50).
As for `CCNCC1CCN(c2c(F)cc3c(=O)c(C(=O)O)cn(C4CCCC4)c3c2F)C1` (centres undefined), the MIC stood at 3.6 µg/mL (≈ 8.58 µM) in the assay on Enterobacter; 0.1 µg/mL (≈ 0.238 µM) in the assay with Staphylococcus aureus [1]; 6.3 µg/mL (≈ 15 µM) against Enterobacter cloacae; 0.4 µg/mL (≈ 0.954 µM) in the assay with Staphylococcus aureus [3]; 12.5 µg/mL (≈ 29.8 µM) against Pseudomonas aeruginosa; 3.1 µg/mL (≈ 7.39 µM) against Klebsiella pneumoniae. The minimal inhibitory concentration (MIC) with Enterococcus faecalis turned out to be 0.4 µg/mL (≈ 0.954 µM); in the assay on Escherichia coli [4], 0.8 µg/mL (≈ 1.91 µM); with Streptococcus pneumoniae, 0.2 µg/mL (≈ 0.477 µM); in the assay on Escherichia coli [5], 3.1 µg/mL (≈ 7.39 µM); against Providencia rettgeri, 12.5 µg/mL (≈ 29.8 µM); against Streptococcus pyogenes, 0.4 µg/mL (≈ 0.954 µM). Further, in assay [2], the IC50 is 28 µg/mL (≈ 66.8 µM).
In the case of `CCNCC1CCN(c2c(F)cc3c(=O)c(C(=O)O)cn(-c4nccs4)c3c2F)C1` (centres undefined), the MIC in the assay on Enterobacter was 3.14 µg/mL (≈ 7.23 µM); with Staphylococcus aureus [1], 1.6 µg/mL (≈ 3.68 µM); against Enterobacter cloacae it was 1.6 µg/mL (≈ 3.68 µM); in the assay on Staphylococcus aureus [3] it was 25 µg/mL (≈ 57.5 µM); with Pseudomonas aeruginosa, 25 µg/mL (≈ 57.5 µM); against Klebsiella pneumoniae it was 3.1 µg/mL (≈ 7.14 µM). Besides, the MIC in the assay on Enterococcus faecalis amounted to 6.3 µg/mL (≈ 14.5 µM); against Escherichia coli [4], 3.1 µg/mL (≈ 7.14 µM); in the assay on Streptococcus pneumoniae it was 12.5 µg/mL (≈ 28.8 µM); in the assay on Escherichia coli [5], 1.6 µg/mL (≈ 3.68 µM); against Providencia rettgeri, 12.5 µg/mL (≈ 28.8 µM); against Streptococcus pyogenes it was 6.3 µg/mL (≈ 14.5 µM). In assay [2], this compound returned an IC50 of 30 µg/mL (≈ 69 µM).
For the compound `CCNCC1CCN(c2c(F)cc3c(=O)c(C(=O)O)cn(C4(C)CC4)c3c2F)C1` (centres undefined), the MIC was 1.38 µg/mL (≈ 3.4 µM) against Enterobacter; 0.1 µg/mL (≈ 0.247 µM) with Staphylococcus aureus [1]; 3.1 µg/mL (≈ 7.65 µM) in the assay with Enterobacter cloacae; 0.4 µg/mL (≈ 0.987 µM) against Staphylococcus aureus [3]; 3.1 µg/mL (≈ 7.65 µM) with Pseudomonas aeruginosa; 0.8 µg/mL (≈ 1.97 µM) against Klebsiella pneumoniae. The MIC against Enterococcus faecalis worked out at 0.2 µg/mL (≈ 0.493 µM); in the assay on Escherichia coli [4], 1.6 µg/mL (≈ 3.95 µM); with Streptococcus pneumoniae it was 0.8 µg/mL (≈ 1.97 µM); in the assay with Escherichia coli [5], 0.8 µg/mL (≈ 1.97 µM); in the assay with Providencia rettgeri, 1.6 µg/mL (≈ 3.95 µM); against Streptococcus pyogenes it was 0.8 µg/mL (≈ 1.97 µM). This compound also yielded an IC50 in assay [2] of 6.3 µg/mL (≈ 15.5 µM).
Consider `CCNCC1CCN(c2c(F)cc3c(=O)c(C(=O)O)cn(C(C)C)c3c2F)C1` (centres undefined), for which the minimal inhibitory concentration (MIC) in the assay on Enterobacter is 1.05 µg/mL (≈ 2.67 µM); against Staphylococcus aureus [1], 0.2 µg/mL (≈ 0.508 µM); in the assay with Enterobacter cloacae it was 1.6 µg/mL (≈ 4.07 µM); in the assay with Staphylococcus aureus [3], 0.4 µg/mL (≈ 1.02 µM); with Pseudomonas aeruginosa, 12.5 µg/mL (≈ 31.8 µM); with Klebsiella pneumoniae, 0.8 µg/mL (≈ 2.03 µM). The MIC in the assay on Enterococcus faecalis was 1.6 µg/mL (≈ 4.07 µM); in the assay with Escherichia coli [4], 0.2 µg/mL (≈ 0.508 µM); against Streptococcus pneumoniae, 0.8 µg/mL (≈ 2.03 µM); against Escherichia coli [5], 0.8 µg/mL (≈ 2.03 µM); with Providencia rettgeri, 6.3 µg/mL (≈ 16 µM); in the assay with Streptococcus pyogenes it was 0.2 µg/mL (≈ 0.508 µM). In addition, the IC50 in assay [2] turned out to be 28 µg/mL (≈ 71.2 µM).
